# NR2E3 ag-1: activates human photoreceptor nuclear receptor NR2E3. actives 0.12% (n = 320,000). GST-NR2E3/biotin-RetCOR TR-FRET, 1536-well. Q9Y5X4. AID 2300. inhibition of corepressor binding, % at 4.78 µM;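 active means percent inhibition above the cutoff of mean plus 3 SD of all tested compounds, set per screening campaign, cut at about 20% in these data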;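 further: 0% = DMSO wells and 100% = biotin wells as full block of FRET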
# Target sequence (Q9Y5X4 whole entry, looked up): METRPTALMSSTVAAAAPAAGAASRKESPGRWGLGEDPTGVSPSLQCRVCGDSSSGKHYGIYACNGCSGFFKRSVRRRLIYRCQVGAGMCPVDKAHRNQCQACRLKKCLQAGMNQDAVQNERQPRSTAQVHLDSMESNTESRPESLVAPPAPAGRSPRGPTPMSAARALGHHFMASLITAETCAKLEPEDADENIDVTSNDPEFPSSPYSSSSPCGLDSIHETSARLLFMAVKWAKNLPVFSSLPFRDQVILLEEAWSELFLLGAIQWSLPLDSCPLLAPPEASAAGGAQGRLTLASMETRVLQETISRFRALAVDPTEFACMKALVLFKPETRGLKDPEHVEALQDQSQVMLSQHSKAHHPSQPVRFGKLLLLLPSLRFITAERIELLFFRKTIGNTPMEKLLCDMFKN
#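 System: GST-tagged NR2E3 plus biotinylated RetCOR corepressor; Amount: 1.35 nM GST-tagged NR2E3 final; Dosing: single nominal compound dose of 4.8 µM; Schedule: 5 h incubation at 4 °C; Technique: TR-FRET with europium anti-GST and streptavidin-D2, 340 nm excitation; Controls: biotin wells as high control, 0.6% DMSO wells as low control.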
# NR2E3 ag-2: human photoreceptor-specific nuclear receptor agonism; Q9Y5X4; CHO-S Gal4-NCOR/VP16-NR2E3 two-hybrid, luciferase; inhibition of corepressor binding, % at 3.98 µM; actives 0.35% (n = 360,000); AID 602229;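 active means inhibition above the mean of all tested compounds plus 3 SD, cut at about 70% in these data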;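 further: 0% = DMSO with NR2E3 transfected cells and 100% = cells lacking NR2E3 construct; higher means lower luciferase signal from less NR2E3 corepressor binding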
# 697 NFkB inh: lowers PMA/ionomycin-induced NF-kB signal in 697 B cells; inhibition, % at 4 µM; AID 435022; actives 0.33% (n = 330,000); 697 B-cell NF-kB luciferase reporter, 16 h; in the data active means inhibition above about 35%
# GASC-1 inh: blocks human GASC-1 demethylase activity; Q9H3R0; inhibition, % at 2.35 µM; actives 0.069% (n = 330,000); GST-JMJD2C(1-420) H3K9me3 demethylation, DELFIA europium;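 active means more than half of a compound's replicate wells show inhibition beyond 50%, single wells judged on their own value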;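 further: signal counts dimethyl H3K9 product captured on neutravidin plate; 0% = median of DMSO wells and 100% = 0.3 times that DMSO median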
# Jurkat NFkB inh: lowers PMA/ionomycin-induced NF-kB signal in Jurkat cells. inhibition, % at 4 µM. PMA/ionomycin-induced NF-kB luciferase reporter, luminescence. actives 0.53% (n = 330,000); in the data active means inhibition above about 50%
# GalR3 antag: antagonists of human GalR3; actives 0.44% (n = 360,000); inhibition, % at 3 µM; HEK293 GalR3-CNG cAMP membrane potential fluorescence; galR3 body fused to GalR1 C-terminus;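 active means inhibition above the screen-wide average plus 3 SD, cut at about 13% in these data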;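 further: forskolin and galanin both at EC90 stimulate the cells; cAMP rise reported by CNG channel membrane potential dye signal; 0% = forskolin plus galanin with DMSO and 100% = forskolin alone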
# The depositor's hits bear a star; ? = inconclusive; / = no result shown. Compounds with a hit are over-represented: about 1.5% of the library has one in this group of screens.
SMILES,NR2E3 ag-1,NR2E3 ag-2,697 NFkB inh,GASC-1 inh,Jurkat NFkB inh,GalR3 antag
COc1ccc(OC)c(NC(=O)c2cccc3c2C(=O)N(C2CCCCC2)C3)c1,-1.9,-1.1,1.8,-15.0,12.5,0.0
Cc1ccccc1-c1ccc(=O)n(CC(=O)Nc2ccc(N3CCOCC3)cc2)n1,6.0,-6.9,13.7,57.3*,18.6,-2.2
Nc1nc2c(-c3ccc([N+](=O)[O-])cc3)nnn2c2ccccc12,/,/,/,/,/,0.5
CCn1cc(CNC(=O)c2c(-c3c(Cl)cccc3Cl)noc2C)c(C)n1,1.1,9.0,-3.7,14.8,-1.5,0.1
COc1ccc(/C=N/Nc2cc(=O)n(C)c(=O)n2C)cc1OC,-1.7,-1.2,1.5,52.3*,-6.5,-3.6
COc1ccc(OC)c(Nc2nc(-c3cccs3)cs2)c1,-0.3,-7.1,-6.2,50.9*,-10.2,-0.5
CCN(C[C@H]1N[C@@](C)(C(=O)OC)[C@H]2C(=O)N(C)C(=O)[C@@H]12)C(=O)Nc1ccccc1,/,1.9,-2.0,54.5*,-6.9,-4.5
CCOc1ccc(-c2nnc(-c3cccs3)o2)cc1OCC,1.4,-79.2,-57.9,-2.4,-68.4,3.2
Cc1c(NC(=O)c2cnn3c2NC(c2ccco2)CC3C(F)(F)F)c(=O)n(-c2ccccc2)n1C (stereo not drawn),0.9,-5.1,-4.0,3.0,6.6,-3.8
O=C(NC1CCc2ccccc21)c1cc(COc2cncc(Cl)c2)on1 (stereo not drawn),-0.9,-44.5,-53.7,60.0*,-5.5,-1.8
O=[N+]([O-])c1cc(Cl)c2cccnc2c1O,0.2,101.7*,7.9,0.9,-2.1,3.5
COc1ccc(OC)c(Nc2ncnc3sccc23)c1,-0.3,1.9,-19.2,16.8,-30.2,-6.8
O=C1c2cccc3c([N+](=O)[O-])ccc(c23)C(=O)N1Cc1cccnc1,/,-14.2,/,15.9,/,30.3*
COc1ccc(S(=O)(=O)N2CCCCCC2)cc1NC(=O)CN1C(=O)CNC1=O,/,-16.4,19.1,-1.5,-4.7,-2.8
COc1cc([C@@H]2c3cc4c(cc3[C@@H](O[C@@H]3O[C@@H]5CO[C@@H](C)O[C@H]5[C@H](O)[C@H]3O)[C@H]3COC(=O)[C@H]23)OCO4)cc(OC)c1O,1.0,-7.6,-213.0,-1.0,48.3,-4.0
O=C(COC(=O)c1cccc(C(F)(F)F)c1)NC(=O)NC1CCCC1,/,1.6,-1.0,3.8,-3.9,-4.9
COc1ccc(-c2cc(C(F)(F)F)nc(S(=O)(=O)CCCC(=O)Nc3cccnc3Cl)n2)cc1OC,/,-4.7,/,/,/,17.4*
COc1ccc(C)cc1NC(=O)c1ccccc1NS(=O)(=O)c1cccc2cccnc12,4.6,-22.4,-8.6,-10.3,2.8,-9.8
Cn1c(SCC(=O)N2CCCC2=O)nnc1-c1ccccc1F,-0.5,-36.3,-5.4,55.1*,-5.1,-3.9
O=C(Nc1ccc2c(c1)OCO2)c1noc2c1CCCCC2,-0.3,-132.3,-153.2,10.5,-144.7,-7.1
Cc1cccc(Nc2nc(-c3c(C)nc4ccccn34)cs2)c1,0.1,78.1*,-67.0,?,44.4,-4.0
C=CCn1c(SCC(=O)Nc2ccc(-c3nc4ccc(C)cc4s3)cc2)nnc1-c1ccncc1,-1.1,-133.2,-214.5,1.4,-51.0,-4.3
CCc1ccc(S(=O)(=O)/N=C2/C=C(Sc3ncn[nH]3)C(=O)c3ccccc32)cc1,5.8,99.9*,/,18.5,/,/
COc1cc(-c2noc(C)n2)cc(OC)c1OC,0.5,-8.9,13.1,6.5,-6.9,-3.4
C/C=C(\C)C(=O)OC1[C@H](OC(C)=O)C2(CO)C(CC1(C)C)C1=CCC3C4(C)CCC(O[C@@H]5O[C@H](C(=O)O)[C@@H](O[C@@H]6O[C@H](CO)[C@@H](O)[C@H](O)[C@H]6O)[C@H](O)[C@H]5O[C@H]5O[C@H](CO)[C@@H](O)[C@H](O)[C@H]5O)[C@](C)(CO)C4CCC3(C)[C@]1(C)C[C@H]2O (stereo partly drawn),/,105.8*,/,/,/,/
SMILES,NR2E3 ag-1,NR2E3 ag-2,697 NFkB inh,GASC-1 inh,Jurkat NFkB inh,GalR3 antag
NC(=O)c1ccsc1NC(=O)COC(=O)Cc1cccc2ccccc12,3.4,-12.2,-26.0,-0.6,8.0,104.0*
Cc1nn(C)c(N)c1C(O)(c1nccn1C)C(F)(F)F (stereo not drawn),3.0,-5.1,15.2,80.6*,-9.9,2.6
CCOC(=O)N1CCC(NC(=O)CSCc2nc(-c3cccc(OC)c3)oc2C)CC1,1.1,-2.8,-49.9,3.5,-2.1,-2.0
CC1(C)N=C(N)N=C(N)N1c1ccc(CCCCc2ccccc2)cc1,/,-33.4,/,/,/,100.6*
CC1CC(C)C[N+](=C2C=C(N3CCCC3)CC(C)(C)C2)C1 (stereo not drawn),/,13.2,/,9.1,/,28.5*
CCOC(=O)N1CCN(C(=O)COc2ccc(S(=O)(=O)NC(C)C)cc2)CC1,-0.8,-12.5,10.6,8.7,-6.7,-2.0
COC(=O)/C(=C1/Oc2ccc(C(C)(C)C)cc2S1)C(F)(F)F,0.6,-16.6,-73.0,-8.1,-77.9,-2.6
COc1ccc(NC(=O)C2CCCCN2N)cc1OCC(C)C (stereo not drawn),-0.7,-1.6,14.6,80.4*,0.3,-8.5
CC(C)Oc1ccc(CNC(=O)c2cc(S(=O)(=O)N3CCOCC3)cn2C)cc1,1.9,-22.3,1.4,-26.3,9.5,-6.0
CCOC(=O)C1CCN(c2ncnc3c2[nH]c2cccc(OC)c23)CC1,-1.0,15.2,17.0,-1.6,4.5,-4.5
COc1ccc(C(=O)/C(C#N)=N/Nc2ccccc2[N+](=O)[O-])cc1,-0.6,-21.9,-117.1,1.9,40.6,-3.7
C[C@H](CO)N1C[C@H](C)[C@@H](CN(C)S(=O)(=O)c2ccc(F)cc2)Oc2ccc(NC(=O)C3CC3)cc2C1=O,/,-14.3,32.1,62.0*,13.8,-1.8
COc1ccc(-c2cnc3c(NC=O)cc(-c4ccccc4OC)cn23)cc1OC,/,14.5,/,/,/,34.1*
COc1ccc(C(=O)NCCN2C(=O)S/C(=C\c3cccnc3)C2=O)cc1[N+](=O)[O-],4.1,-12.5,-16.7,5.1,-1.9,8.0
COc1cccc(C(C[N+](=O)[O-])c2c(C)[nH]n(-c3ccccc3)c2=O)c1 (stereo not drawn),10.3,-8.4,3.9,68.9*,3.1,-0.9
Cc1sc2ncnc(NCc3ccco3)c2c1C,-2.3,34.0,-9.1,13.2,10.7,-4.9

# Assay outcomes from PubChem.
